# Published values from different studies.
# Compare with care: the assays were run in different laboratories.
# Observed: cell growth or viability
SMILES,cell line,test,setting,IC50
CC1=CC(=O)C(C(C)C)=CC1=O,SNB-19,SRB,48 h,56.9 µM
NCc1ccc(-c2nn(Cc3ccccn3)c3cccnc23)o1,HuCCT-1,ATP luminescence,,> 46 µM
CC(C)[C@@H]1NC(=O)/C(=C/c2cnc[nH]2)NC1=O,ASPC1,SRB,,> 15 µM
O=C(Nc1ccc(-c2ccc3ncn(Cc4ccccc4)c(=O)c3c2)cn1)C1CCCC1,HCC827,CCK-8,72 h,> 10 µM
O=c1[nH]cc(F)c(=O)[nH]1,HaCaT,SRB,,0.05 µg/mL
Cc1nc(Nc2ncc(C(=O)Nc3c(C)cccc3Cl)s2)cc(N2CC[C@H](O)C2)n1,OCI-LY19,ATP luminescence,72 h,> 10 µM
O=c1[nH]cc(F)c(=O)[nH]1,WI-38,MTT,72 h,42.2 µM
O=C1CS/C(=N\c2cc(C(F)(F)F)ccc2-c2nnc(N3C(=O)CS/C3=N\c3cc(O)cc(Br)c3)s2)N1c1cc(O)cc(Br)c1,WI-38,MTT,,71.1 µM
CCCn1cnc2ccc(-c3ccc(NC(=O)c4ccccc4)nc3)cc2c1=O,HCC827,CCK-8,72 h,0.1 µM
O=C1CS/C(=N\c2ccccc2O)N1c1nnc(-c2ccc(C(F)(F)F)cc2/N=C2\SCC(=O)N2c2ccccc2O)s1,WI-38,MTT,,32.3 µM
OCc1ccc(-c2nn(Cc3cccnc3)c3ccccc23)o1,HuCCT-1,ATP luminescence,,> 46 µM
COc1cccc2c1C(=O)c1c(O)c3c(c(O)c1C2=O)C[C@@](O)(C(=O)CO)C[C@@H]3O[C@H]1C[C@H](N)[C@H](O)[C@H](C)O1,HuCCT-1,,96 h,0.0249 µM
O=C(Nc1ccc(-c2ccc3ncn(Cc4ccccc4)c(=O)c3c2)cn1)c1ccc(F)cc1,HCC827,CCK-8,72 h,> 10 µM
COc1cccc2c1C(=O)c1c(O)c3c(c(O)c1C2=O)C[C@@](O)(C(=O)CO)C[C@@H]3O[C@H]1C[C@H](N)[C@H](O)[C@H](C)O1,HaCaT,MTT,72 h,0.3 µM
Cc1ccc(NC(=O)Nc2ccc(-c3ccc4ncn(Cc5ccccc5)c(=O)c4c3)cn2)cc1,HCC827,CCK-8,72 h,> 10 µM
COc1ncccc1Cn1nc(-c2ccc(CO)o2)c2ccccc21,HuCCT-1,ATP luminescence,,> 46 µM
CCCCn1cnc2ccc(-c3ccc(NC(=O)Nc4ccc(C)cc4)nc3)cc2c1=O,HCC827,CCK-8,72 h,9.15 µM
O=C1CSC(=Nc2cc(C(F)(F)F)ccc2-c2nnc(N3C(=O)CSC3=Nc3ccc([N+](=O)[O-])cc3)s2)N1c1ccc([N+](=O)[O-])cc1,WI-38,MTT,,77.3 µM
CCCCC(=O)Nc1ccc(-c2ccc3ncn(CCC)c(=O)c3c2)c(C)n1,HCC827,CCK-8,72 h,1.68 µM
O=P1(C2CCCCC2)CCCCC1,HaCaT,MTT,72 h,> 100 µM
